Compound activity as filed in PubChem.
MrgX1 antagonist: blocks BAM8-22 activation of human MrgX1 receptor; AID 588676; 1.3% of 310,000 active; MRGX1-HEK293 calcium flux, Fluo-4, BAM8-22 antagonism; stronger effect = lower value; Q96LB2; B-score at 10 µM;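 active = calcium-response B-score plate-corrected more than 3 library SD below zero, starting fluorescence within 5 deviations, no agonist response on first addition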;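 also: peak minus trough fluorescence over baseline after final BAM8-22 challenge near maximal dose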
Target sequence (Q96LB2 whole entry, looked up): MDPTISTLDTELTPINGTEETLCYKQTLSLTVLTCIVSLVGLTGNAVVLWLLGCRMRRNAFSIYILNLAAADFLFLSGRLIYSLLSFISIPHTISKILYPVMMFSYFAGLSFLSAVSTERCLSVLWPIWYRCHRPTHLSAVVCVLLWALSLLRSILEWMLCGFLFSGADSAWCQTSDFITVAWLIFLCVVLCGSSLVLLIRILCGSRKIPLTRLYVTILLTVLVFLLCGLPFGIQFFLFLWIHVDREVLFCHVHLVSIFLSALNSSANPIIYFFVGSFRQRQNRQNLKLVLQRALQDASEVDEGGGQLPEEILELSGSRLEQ
RGS4 inh: human RGS4 inhibition | HEK293 M3R/RGS4 inducible, Fluo-4 calcium flux; stronger effect = higher value; triggered by carbachol at its EC20 | 0.45% of 310,000 active | B-score at 10 µM | AID 463165;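 active = B-score, a plate-corrected calcium signal, over three deviations above library mean, with baseline fluorescence within five deviations of library mean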;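 also: RGS4 expression induced by doxycycline in cells with stable M3 receptor; B-score is computed from the integrated fluorescence ratio over baseline after carbachol; higher B-score means a larger calcium signal and so more RGS4 inhibition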
Target sequence (P49798 whole entry, looked up): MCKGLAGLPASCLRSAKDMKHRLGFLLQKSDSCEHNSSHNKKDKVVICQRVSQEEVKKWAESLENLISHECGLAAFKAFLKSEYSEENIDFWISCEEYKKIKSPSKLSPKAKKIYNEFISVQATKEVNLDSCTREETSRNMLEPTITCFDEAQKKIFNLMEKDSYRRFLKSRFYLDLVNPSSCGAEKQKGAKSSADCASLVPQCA
MrgX1 agonist: agonists of human MrgX1 receptor. MrgX1-HEK293 cells, Fluo-4 calcium fluorescence, agonist mode; stronger effect = higher value. B-score at 10 µM. Q96LB2. AID 588627. 0.44% of 310,000 active;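 active = calcium response B-score plate-corrected fluorescence ratio at least 3 library SD, with starting fluorescence B-score inside 5 SD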
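Material: HEK293 cells stably expressing human MrgX1 receptor | Quantity: 15,000 cells per well | Times: Cells plated overnight, dye loaded 0.5 h 37 °C, 0.5 h room temperature | Measured by: Kinetic Fluo-4 NW fluorescence of intracellular calcium | Control set: Positive and negative controls per plate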
RGS4 act: RGS4 potentiation or activation; HEK293 M3R/inducible RGS4, carbachol calcium flux Fluo4; stronger effect = lower value; B-score at 10 µM; 0.92% of 310,000 active; AID 463111;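 active = B-score of the integrated calcium signal more than 4 SD below the library mean, with starting fluorescence not abnormally high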;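 also: negative B-score means reduced calcium response which marks RGS4 activation or potentiation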
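Detection: kinetic calcium fluorescence imaging with Fluo4-AM dye, 2 µM / Material: HEK293 cells with stable M3R and inducible RGS4 / Schedule: recording 10 s baseline at 1 Hz, 100 s post-agonist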
MrgX1 allo act: allosterically activates human MrgX1 receptor signaling. MrgX1-HEK293, Fluo-4 calcium flux, FDSS; stronger effect = higher value. B-score at 10 µM. 0.63% of 310,000 active. AID 588675;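 active = plate-corrected calcium response at least 3 library SD above typical, normal starting fluorescence, not activating the receptor alone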;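 also: compound read alongside a low EC10 to EC30 dose of BAM8-22 agonist; peak minus trough fluorescence over baseline measured at the second addition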
MrgX1 ant reconf: human MrgX1 receptor antagonism, re-confirmation screen; shares compounds with MrgX1 antagonist; MrgX1-HEK293, BAM8-22 calcium flux, Fluo-4; stronger effect = lower value; remaining BAM8-22 calcium response % of control (stronger effect = lower value), % at 10 µM; 19% of 2,300 active; AID 602420;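 active = remaining agonist calcium response no higher than 100% minus 3 SD of agonist-only control wells, with starting fluorescence near control levels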;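 also: agonist BAM8-22 given at a near maximal EC90 to ECmax level; peak minus minimum fluorescence divided by baseline after agonist addition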
HEK293 Ca flux: MrgX1 antagonist counter-screen hit in parental HEK293 cells. shares compounds with MrgX1 antagonist. Fluo-4 calcium fluorescence, FDSS. fluorescence ratio F(max-min)/F0 at 10 µM. 2% of 4,000 active;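 active = duplicate-averaged calcium fluorescence ratio at least three times the standard deviation of buffer wells, a nonspecific response in parental cells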
HEK293 Ca counter: activity in parental HEK293 cells without MrgX1. shares compounds with MrgX1 antagonist. parental HEK293 calcium flux, Fluo-4 fluorescence ratio; stronger effect = higher value. fluorescence ratio F(max-min)/F0 at 10 µM. 0.4% of 4,000 active. AID 624114;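 active = calcium fluorescence ratio, averaged over duplicates, at least 3 SD of the buffer-well ratio, meaning a nonspecific response in receptor-free cells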;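 also: untransfected parental HEK293 lacking MrgX1 used as counterscreen for MrgX1 allosteric activators; fluorescence change taken during the second addition on a kinetic imager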
HEK293 Ca cntr2: counter-screen for MrgX1 activators: effect in parental HEK293 cells; shares compounds with MrgX1 antagonist; Fluo-4 calcium fluorescence (FDSS); stronger effect = higher value; fluorescence ratio F(max-min)/F0 at 10 µM; 8.7% of 4,000 active;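 active = calcium fluorescence ratio at least three times the spread of buffer wells, meaning a non-specific response in parental cells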
* marks the source's active call; other numbers are inactive results; i = inactive; · = not tested or not shown. This is a sample that favours compounds with a hit; in the whole collection about 3.5% have one here.

SMILES	MrgX1 antagonist	RGS4 inh	MrgX1 agonist	RGS4 act	MrgX1 allo act	MrgX1 ant reconf	HEK293 Ca flux	HEK293 Ca counter	HEK293 Ca cntr2
CNCCCOc1ccc2c(c1)CCC2	-5.04*	i	i	i	i	i	i	i	i
CCC(Sc1ncccc1C(=O)O)C(=O)N1CCOCC1 (configuration not stated)	-6.79*	i	i	i	i	80.2%*	i	i	i
CC(C)OC(=O)CSc1nc2c(c(C3CC=CCC3)c1C#N)CCC2 (configuration not stated)	-6.21*	i	i	i	i	i	i	i	i
Nc1nonc1-c1nc2ccccc2n1CC(=O)N1CCCCC1	-5.43*	i	i	i	i	i	i	i	i
COc1ccc(OC)c(NC(=O)CCN2CCN(C)CC2)c1	i	i	i	i	i	·	·	·	·
O=C(Oc1cccc(-n2cnnn2)c1)c1ccco1	-6.53*	i	i	i	i	78.6%*	i	i	i
O=C(O)CNC(=O)C(CS)Cc1ccccc1 (configuration not stated)	-8.61*	·	i	·	i	i	i	i	i
CC(C)(C)N1CC(C(=O)Nc2ccc(S(N)(=O)=O)cc2)CC1=O (configuration not stated)	-4.89*	i	i	i	i	i	i	i	i
Cc1ccc(NC(=O)CCNS(=O)(=O)c2ccc(Br)cc2)cc1S(=O)(=O)N1CCOCC1	i	i	i	i	i	·	·	·	·
CCC(=O)Nc1ccccc1C(=O)OCC(=O)c1ccccc1	i	i	i	i	i	·	·	·	·
Cc1cccc(NC(=O)c2cccc(NC(=O)c3ccco3)c2)c1C	i	i	i	i	i	·	·	·	·
CC1CCCCC1NC(=O)CN1CCN(Cc2ccccc2Cl)C1=O (configuration not stated)	-10*	i	i	i	i	84.3%*	i	i	i
Cc1ccc(NS(=O)(=O)c2cc(NC(=O)c3cc4c(s3)CCCC4)ccc2C)c(C)c1	i	i	i	i	i	·	·	·	·
Cc1ccccc1CS(=O)(=O)CCC(=O)NCCCN1CCN(c2ccccc2F)CC1	i	i	i	i	i	·	·	·	·
COc1ccc(-n2c(CNC(=O)c3cccs3)n[nH]c2=S)cc1	-4.77*	i	i	i	i	i	i	i	i
CC(NC(=O)c1cc(F)c(F)c(F)c1F)c1ccc(-n2ccnc2)cc1 (configuration not stated)	i	i	i	i	i	·	·	·	·
COc1ccc(CNC(=O)C(c2ccco2)N(Cc2cccs2)C(=O)Cc2cccs2)cc1 (configuration not stated)	i	i	i	i	i	·	·	·	·
Cc1cccc(N2CCN(C(=O)Cc3cn(C)c4ccccc34)CC2)c1C	-4.67*	i	i	i	i	80.6%*	i	i	i
Cc1nnc2ccc(-c3cccc(NS(=O)(=O)c4ccccc4Cl)c3)nn12	i	i	i	i	i	·	·	·	·
COc1cccc(-c2nc(NC3CCCC3)c3ccccc3n2)c1O	-5.07*	i	i	i	i	74.0%*	i	i	i
CSc1nnc(NC(=O)c2nc(S(=O)(=O)Cc3ccccc3)ncc2Cl)s1	-4.74*	i	i	i	i	71.1%*	i	i	i
CCc1nnc(NC(=O)CC(C)c2ccccc2)s1 (configuration not stated)	i	i	i	i	i	·	·	·	·
CS(=O)(=O)N(CC(=O)N1CCN(Cc2ccccc2)CC1)c1cccc([N+](=O)[O-])c1	i	i	i	i	i	·	·	·	·
CCCCn1cnc2c(c(-c3ccccc3)c(-c3ccccc3)n2Cc2ccco2)c1=N	-14.2*	i	i	i	i	i	i	i	i
CC(C)S(=O)(=O)c1ccc(C(=O)Nc2ccc(F)cc2F)cn1	-5.85*	i	i	i	i	i	i	i	i
SMILES	MrgX1 antagonist	RGS4 inh	MrgX1 agonist	RGS4 act	MrgX1 allo act	MrgX1 ant reconf	HEK293 Ca flux	HEK293 Ca counter	HEK293 Ca cntr2
Cc1ccc2c(C(=O)CN3CCN(c4ccccc4)CC3)c(C)[nH]c2c1	-7.25*	i	i	i	i	i	i	i	i
Cc1ccc(CCNC(=O)Cn2ccc3cc(S(=O)(=O)N4CCCC4)ccc32)cc1	i	i	i	i	i	·	·	·	·
COc1cccc(OCCOc2ccccc2[N+](=O)[O-])c1	i	i	i	i	i	·	·	·	·
COc1ccc(CC(=O)NC(C)c2ccc(S(N)(=O)=O)cc2)cc1S(=O)(=O)N1CCOCC1 (configuration not stated)	-9.27*	i	i	i	i	i	i	i	i
c1ccc(CN2CN=C(Nc3nc4ccccc4s3)NC2)cc1	i	i	i	i	i	·	·	·	·
COc1ccc2c(c1)c(C(=O)CN1CCCCC1)c(C)n2C	i	i	i	i	i	·	·	·	·
CCC(C)(C)n1nnnc1C(c1ccc(C)cc1)N1CCN(Cc2ccc3c(c2)OCO3)CC1 (configuration not stated)	-6.18*	i	i	i	i	i	i	i	i
Cc1cccc2cc(CN(CC3CCCO3)C(=O)c3ccco3)c(=O)[nH]c12 (configuration not stated)	-8.27*	i	i	i	i	i	i	i	i
CCC(=O)Nc1cc(C(=O)NCC2CCCN2CC)c(OC)cc1N(C)C (configuration not stated)	i	i	i	i	i	·	·	·	·
O=C(CN1C(=O)NC2(CCCCC2)C1=O)N1CCN(S(=O)(=O)c2ccccc2)CC1	-5.48*	i	i	i	i	i	i	i	i
Cc1ccc(NNC(=O)Nc2ccc(Cl)cc2)nn1	i	i	i	i	i	·	·	·	·
CC(=O)c1ccccc1NC(=O)CSc1nnc(Cc2csc(C)n2)o1	i	i	i	i	i	·	·	·	·
CC(C)c1ccc(O)c(NC(=O)c2cncc(Br)c2)c1	-7.8*	i	i	i	i	i	i	i	i
